Laboratory results from ChEMBL document CHEMBL1145812, “Synthesis and biological evaluation of 18-methoxycoronaridine congeners. Potential antiaddiction agents” (J Med Chem, 2003).

What was measured:
[1] = target: T1, Neuronal acetylcholine receptor; alpha3/beta4 (Homo sapiens, UniProt P30926+P32297); assay: Recovery from Ach evoked currents at alpha3-beta4 nicotinic acetylcholine receptor at 20 uM; format: functional
Outline: (§1)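 HEK293 cells transiently co-transfected with nAChR α3 and β4 cDNAs plus EGFP; EGFP-positive cells recorded 12–36 h later by whole-cell voltage clamp at -70 mV. Pipette: CsCl/CsF/HEPES/EGTA, pH 7.2; bath: NaCl/KCl/HEPES/glucose, pH 7.3. Each compound was co-applied at 20 µM (one at 18 µM) with 1 mM ACh. Reported: percent inhibition, rate of inhibition and percent recovery, as mean ± SEM.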

[2] = target: T1, Neuronal acetylcholine receptor; alpha3/beta4; assay: Rate of inhibition of Ach evoked currents at alpha3-beta4 nicotinic acetylcholine receptor by 20 uM concentration; format: functional; outline: as §1
[3] = target: T1, Neuronal acetylcholine receptor; alpha3/beta4; assay: Inhibition of Ach evoked currents at alpha3-beta4 nicotinic acetylcholine receptor by 20 uM concentration; format: functional; outline: as §1
[4] = target: Kappa-type opioid receptor (Cavia porcellus) (UniProt P41144); assay: Inhibition of [3H]U-69593 binding to Opioid receptor kappa 1 from guinea pig brain membranes; set-up: concentration or dose not given beside the values; settings: concentration not given here
Outline: (§2)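 Guinea pig brain membranes (0.5 mg protein/sample) were incubated at 25 °C in 50 mM Tris-HCl, pH 7.5, with receptor-specific radioligand and compound at 1 µM. Nonspecific binding was defined with 10 µM naloxone. Values are the mean ± SE of three separate experiments, each run in triplicate.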

[5] = target: Mu-type opioid receptor (Cavia porcellus) (UniProt P97266); assay: Inhibition of [3H]DAMGO binding to Opioid receptor mu 1 from guinea pig brain membranes; set-up: concentration or dose not given beside the values; settings: concentration not given here; outline: as §2
[6] = Relative inhibition index (RI) was determined as the % recovery / (rate of inhibition) and is expressed relative to Compound 3; format: functional
Outline: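 Read from the same α3β4 whole-cell ACh (1 mM) co-application recordings. The index is percent recovery divided by rate of inhibition, normalised to the parent reference ligand. Values below 1.0 mean lower Ki; values above 1.0 mean higher Ki.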

[7] = target: T1, Neuronal acetylcholine receptor; alpha3/beta4; assay: Recovery from Ach evoked currents at Nicotinic acetylcholine receptor alpha3-beta4 at 20 uM concentration; format: functional; outline: as §1
[8] = target: Mu-type opioid receptor (Cavia porcellus, UniProt P97266); assay: Binding affinity was determined against Opioid receptor mu 1 from guinea pig brain membranes
[9] = target: T1, Neuronal acetylcholine receptor; alpha3/beta4; assay: Rate of inhibition of Ach evoked currents at Nicotinic acetylcholine receptor alpha3-beta4 by 20 uM concentration; format: functional; outline: as §1
[10] = target: T1, Neuronal acetylcholine receptor; alpha3/beta4; assay: Binding affinity towards Nicotinic acetylcholine receptor alpha3-beta4 determined from kinetic measures of koff/kon; format: protein-complex assay
Outline: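 Ki was estimated as koff/kon from α3β4 whole-cell recordings with drug at 20 µM co-applied with 1 mM ACh. koff was taken from the rate of recovery and kon from the rate of inhibition.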

[11] = target: Kappa-type opioid receptor (Cavia porcellus, UniProt P41144); assay: Binding affinity was determined against Opioid receptor kappa 1 from guinea pig brain membranes
[12] = target: T1, Neuronal acetylcholine receptor; alpha3/beta4; assay: Inhibition of Ach evoked currents at Nicotinic acetylcholine receptor alpha3-beta4 by 20 uM concentration; format: functional; outline: as §1
[13] = target: T1, Neuronal acetylcholine receptor; alpha3/beta4; assay: Recovery from Ach evoked currents at alpha3-beta4 nicotinic acetylcholine receptor at 20 uM concentration; format: functional; outline: as §1
[14] = target: T1, Neuronal acetylcholine receptor; alpha3/beta4; assay: Recovery from Ach evoked currents at Nicotinic acetylcholine receptor alpha3-beta4 at 18 uM concentration; format: functional; outline: as §1
[15] = target: T1, Neuronal acetylcholine receptor; alpha3/beta4; assay: Rate of inhibition of Ach evoked currents at Nicotinic acetylcholine receptor alpha3-beta4 by 18 uM concentration; format: functional; outline: as §1
[16] = target: T1, Neuronal acetylcholine receptor; alpha3/beta4; assay: Inhibition of Ach evoked currents at Nicotinic acetylcholine receptor alpha3-beta4 by 18 uM concentration; format: functional; outline: as §1
[17] = target: Mu-type opioid receptor (Cavia porcellus) (UniProt P97266); assay: Inhibitory activity was determined against Opioid receptor mu 1 from guinea pig brain membranes at 1 uM concentration, using 0.25 nM of [3H]DAMGO radioligand; settings: Membrane; outline: as §2

Chain of Kappa-type opioid receptor (Cavia porcellus) (P41144 whole entry): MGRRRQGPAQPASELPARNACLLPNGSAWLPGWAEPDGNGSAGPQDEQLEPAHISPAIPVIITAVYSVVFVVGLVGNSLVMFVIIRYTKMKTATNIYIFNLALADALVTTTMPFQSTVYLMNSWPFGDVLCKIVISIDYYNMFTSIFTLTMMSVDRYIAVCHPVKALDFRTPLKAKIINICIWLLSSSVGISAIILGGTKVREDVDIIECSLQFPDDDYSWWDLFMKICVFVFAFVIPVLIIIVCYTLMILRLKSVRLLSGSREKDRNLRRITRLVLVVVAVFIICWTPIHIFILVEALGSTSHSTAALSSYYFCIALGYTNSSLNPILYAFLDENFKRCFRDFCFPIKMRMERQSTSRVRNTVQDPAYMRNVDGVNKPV
Chain of Mu-type opioid receptor (Cavia porcellus) (P97266 whole entry): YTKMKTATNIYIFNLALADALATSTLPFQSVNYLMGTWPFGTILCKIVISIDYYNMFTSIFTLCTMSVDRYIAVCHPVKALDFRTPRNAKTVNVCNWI
Chain of Kappa-type opioid receptor (P41144 whole entry): as the sequence (P41144 whole entry) above
T1 sequence (P30926 whole entry): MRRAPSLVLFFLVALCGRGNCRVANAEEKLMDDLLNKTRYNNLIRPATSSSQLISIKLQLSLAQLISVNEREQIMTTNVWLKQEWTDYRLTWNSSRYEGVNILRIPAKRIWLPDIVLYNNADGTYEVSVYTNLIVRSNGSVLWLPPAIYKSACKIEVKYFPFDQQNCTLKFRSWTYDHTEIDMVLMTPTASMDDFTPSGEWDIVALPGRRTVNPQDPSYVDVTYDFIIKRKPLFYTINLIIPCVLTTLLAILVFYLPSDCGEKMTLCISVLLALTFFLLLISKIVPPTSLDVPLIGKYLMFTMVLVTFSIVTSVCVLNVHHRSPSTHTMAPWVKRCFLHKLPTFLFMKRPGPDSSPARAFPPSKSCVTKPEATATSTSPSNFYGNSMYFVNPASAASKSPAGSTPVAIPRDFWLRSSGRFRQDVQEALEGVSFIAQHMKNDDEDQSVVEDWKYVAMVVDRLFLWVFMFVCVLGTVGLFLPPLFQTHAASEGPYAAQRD
T1 sequence (P32297 whole entry): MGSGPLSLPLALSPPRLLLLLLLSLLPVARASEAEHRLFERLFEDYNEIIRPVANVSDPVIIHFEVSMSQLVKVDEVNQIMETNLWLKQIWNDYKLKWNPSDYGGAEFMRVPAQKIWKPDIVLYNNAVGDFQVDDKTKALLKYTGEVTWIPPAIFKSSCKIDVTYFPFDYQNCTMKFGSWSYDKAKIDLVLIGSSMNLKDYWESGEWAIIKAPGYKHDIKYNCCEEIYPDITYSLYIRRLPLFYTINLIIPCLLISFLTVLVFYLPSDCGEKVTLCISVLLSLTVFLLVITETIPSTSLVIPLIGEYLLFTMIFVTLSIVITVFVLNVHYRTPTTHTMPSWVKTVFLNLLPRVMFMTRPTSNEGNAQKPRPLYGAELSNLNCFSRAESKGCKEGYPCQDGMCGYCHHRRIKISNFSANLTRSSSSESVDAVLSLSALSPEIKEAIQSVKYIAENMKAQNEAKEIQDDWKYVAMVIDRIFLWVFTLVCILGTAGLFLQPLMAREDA
Chain of Mu-type opioid receptor (P97266 whole entry): as the sequence (P97266 whole entry) above

| SMILES | Recovery [1] [%] | Rate of inhibition [2] [s⁻¹] | inhibition [3] [%] | inhibition [4] [%] | inhibition [5] [%] | RI [6] | other results |
| --- | --- | --- | --- | --- | --- | --- | --- |
| COCCC1C2CN3CCc4c([nH]c5ccccc45)[C@](C(=O)OC)(C2)[C@H]13 (some centres undefined) | 14 | 4.1 | 94 | 10 | 18 | 1.6 | – |
| COCCOC(=O)[C@@]12CC3C[C@H](CCOC)[C@@H]1N(CCc1c2[nH]c2ccccc12)C3 | 8 | 6 | 99 | 24 | 5 | 0.6 | – |
| COCC[C@H]1CC2CN3CCc4c([nH]c5ccccc45)[C@](C(=O)OC)(C2)[C@H]13 [18-METHOXYCORONARIDINE] | – | – | – | 20 | 50 | 1 | Recovery [7]: 12%; Ki [8]: 1100 nM; Rate of inhibition [9]: 5.5 s⁻¹; Ki [10]: 700 nM; Ki [11]: 5100 nM; inhibition [12]: 98% |
| COCCNC(=O)[C@@]12CC3C[C@H](CCOC)[C@@H]1N(CCc1c2[nH]c2ccccc12)C3 | – | 9.2 | 96 | 6 | 10 | 2.3 | Recovery [13]: 46% |
| CNCC[C@H]1CC2CN3CCc4c([nH]c5ccccc45)[C@](C(=O)OC)(C2)[C@H]13 | 21 | 8.5 | 98 | 7 | 24 | 1.1 | – |
| COCC[C@H]1CC2CN3CCc4c([nH]c5ccccc45)[C@](C(=O)NCCN(C)C)(C2)[C@H]13 | – | 9.5 | 93 | 11 | 4 | 3.9 | Recovery [13]: 81% |
| COCC[C@H]1CC2CN3CCc4c([nH]c5ccccc45)[C@](C(=O)NCCCCCCNC(=O)CCCC[C@@H]4SCC5NC(=O)NC54)(C2)C13 (some centres undefined) | – | – | – | 9 | 19 | – | – |
| COCC[C@H]1CC2CN3CCc4c([nH]c5ccccc45)[C@](C(=O)OCCO)(C2)[C@H]13 | 20 | 7.6 | 97 | 8 | 8 | 1.2 | – |
| COC(=O)[C@@]12CC3C[C@H](CCO)[C@@H]1N(CCc1c2[nH]c2ccccc12)C3 | – | – | – | 4 | 15 | 5.4 | Recovery [14]: 73%; Rate of inhibition [15]: 6.5 s⁻¹; inhibition [16]: 98% |
| COCC[C@H]1CC2CN3CCc4c([nH]c5ccccc45)[C@](C(=O)O)(C2)[C@H]13 | 27 | 5.1 | 59 | 7 | – | 2.4 | inhibition [17]: 11% |
| COC(=O)[C@@]12CC3C[C@H](CCOCc4ccccc4)[C@@H]1N(CCc1c2[nH]c2ccccc12)C3 | – | – | – | 6 | – | – | Recovery [7]: 0%; Rate of inhibition [9]: 2.2 s⁻¹; inhibition [17]: 12%; inhibition [12]: 64% |
| COCC[C@H]1CC2CN3CCc4c([nH]c5ccccc45)[C@](C(=O)OCCNC(C)=O)(C2)[C@H]13 | 45 | 6.7 | 95 | 3 | 0 | 3.1 | – |
| COC(=O)[C@@]12CC3C[C@H](CCN(C)C)[C@@H]1N(CCc1c2[nH]c2ccccc12)C3 | 16 | 8 | 99 | 11 | 15 | 0.9 | – |
| COCC[C@H]1CC2CN3CCc4c([nH]c5ccccc45)[C@](C(=O)OCCN(C)C)(C2)[C@H]13 | 16 | 10.3 | 98 | 78 | 16 | 0.7 | Ki [11]: 188 nM |
| COCC[C@H]1CC2CN3CCc4c([nH]c5ccccc45)[C@](C(=O)NCCO)(C2)[C@H]13 | 80 | 7.9 | 85 | 9 | 7 | 4.7 | – |
